Assay results published in ChEMBL document CHEMBL2177094, “Structure dependence of long-chain [18F]fluorothia fatty acids as myocardial fatty acid oxidation probes” (J Med Chem, 2012).

Columns and labels:
Muscle tissue [1] = experiment: Biodistribution in overnight fasted Sprague-Dawley rat muscle pellet fraction at 0.7 to 1.4 MBq, iv at 120 mins by Folch-type extraction method; format: ADME, organism-based; conditions: in vivo, 2 h
Method in brief: (§1)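 Female Sprague-Dawley rats, fasted overnight, under isoflurane (3.5% induction, 1.5% maintenance). [18F] tracer in 0.5–1.0% BSA/saline was given by tail vein. POCA group: 30 mg/kg i.p. 120 min before tracer. About 0.5 g tissue was homogenized and sonicated in chloroform/methanol (2:1) at 0 °C, then 40% urea and 5% H2SO4 were added and spun 10 min at 1,800 g. Aqueous, organic and pellet fractions were counted as % of total.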

Liver [2] = experiment: Drug uptake in overnight fasted Sprague-Dawley rat liver at 0.7 to 1.4 MBq, iv at 120 mins; format: ADME, organism-based; conditions: in vivo, 2 h
Method in brief: (§2)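 Female rats fasted overnight, under isoflurane (3.5% induction, 1.5% maintenance). 18F-labelled tracer formulated in 0.5–1.0% BSA/saline, injected via tail vein. Tissues harvested at 30 or 120 min, weighed, gamma-counted, decay-corrected. Uptake expressed as % dose kg/g, i.e. tissue CPM × body wt (kg) × 100 / (tissue wt (g) × dose CPM). POCA groups received 30 mg/kg i.p. 2 h before tracer. n = 5–6.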

Liver [3] = experiment: Biodistribution in overnight fasted Sprague-Dawley rat liver pellet fraction at 0.7 to 1.4 MBq, iv preincubated with POCA for 2 hrs before compound administration measured at 120 mins post treatment by Folch-type extraction method; format: ADME, organism-based; conditions: in vivo; method in brief: as §1
Brain [4] = experiment: Drug uptake in overnight fasted Sprague-Dawley rat brain at 0.7 to 1.4 MBq, iv preincubated with POCA for 2 hrs before compound administration measured at 120 mins post treatment; format: ADME, organism-based; conditions: in vivo
Method in brief: (§3)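 Overnight-fasted female Sprague-Dawley rats under isoflurane received the [18F] tracer in 0.5–1.0% BSA/saline by tail vein. POCA group: 30 mg/kg i.p. 2 h before tracer. Tissues were excised at 30 or 120 min, weighed and gamma-counted with decay correction. Uptake = % dose kg/g, i.e. CPM tissue × body wt (kg) × 100 / (tissue wt (g) × CPM dose). n = 5–6.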

Muscle tissue [5] = experiment: Biodistribution in overnight fasted Sprague-Dawley rat muscle aqueous fraction at 0.7 to 1.4 MBq, iv preincubated with POCA for 2 hrs before compound administration measured at 30 mins post treatment by Folch-type extraction method; format: ADME, organism-based; conditions: in vivo, 0.5 h; method in brief: as §1
Liver [6] = experiment: Biodistribution in overnight fasted Sprague-Dawley rat liver pellet fraction at 0.7 to 1.4 MBq, iv at 120 mins by Folch-type extraction method; format: ADME, organism-based; conditions: in vivo, 2 h; method in brief: as §1
Muscle tissue [7] = experiment: Ratio of drug uptake in overnight fasted Sprague-Dawley rat muscle at 0.7 to 1.4 MBq, iv preincubated with POCA for 2 hrs before compound administration measured at 120 mins post treatment to drug uptake in overnight fasted Sprague-Dawley rat muscle at 0.7 to 1.4 MBq, iv at 120 mins; format: ADME, organism-based; conditions: in vivo
Method in brief: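 Ratio of skeletal muscle uptake (% dose kg/g) 120 min after tail-vein tracer in rats given POCA 30 mg/kg i.p. 2 h beforehand to that in fasted control rats. Radioactivity was decay-corrected and normalized to tissue and body weight.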

Brain [8] = experiment: Drug uptake in overnight fasted Sprague-Dawley rat brain at 0.7 to 1.4 MBq, iv at 120 mins; format: ADME, organism-based; conditions: in vivo, 2 h; method in brief: as §3
Muscle tissue [9] = experiment: Drug uptake in overnight fasted Sprague-Dawley rat muscle at 0.7 to 1.4 MBq, iv at 30 mins; format: ADME, organism-based; conditions: in vivo, 0.5 h; method in brief: as §2
Bone = experiment: Drug uptake in overnight fasted Sprague-Dawley rat bone at 0.7 to 1.4 MBq, iv preincubated with POCA for 2 hrs before compound administration measured at 30 mins post treatment; format: ADME, organism-based, Bone element; conditions: in vivo, 0.5 h; method in brief: as §3
Kidney = experiment: Drug uptake in overnight fasted Sprague-Dawley rat kidney at 0.7 to 1.4 MBq, iv preincubated with POCA for 2 hrs before compound administration measured at 30 mins post treatment; format: ADME, organism-based; conditions: in vivo, 0.5 h; method in brief: as §2
Muscle tissue [10] = experiment: Biodistribution in overnight fasted Sprague-Dawley rat muscle organic fraction at 0.7 to 1.4 MBq, iv preincubated with POCA for 2 hrs before compound administration measured at 30 mins post treatment by Folch-type extraction method; format: ADME, organism-based; conditions: in vivo, 0.5 h; method in brief: as §1
Lung = experiment: Drug uptake in overnight fasted Sprague-Dawley rat lung at 0.7 to 1.4 MBq, iv at 120 mins; format: ADME, organism-based; conditions: in vivo, 2 h; method in brief: as §2
Brain [11] = experiment: Drug uptake in overnight fasted Sprague-Dawley rat brain at 0.7 to 1.4 MBq, iv at 30 mins; format: ADME, organism-based; conditions: in vivo, 0.5 h; method in brief: as §3
Heart [12] = experiment: Ratio of drug uptake in overnight fasted Sprague-Dawley rat heart at 0.7 to 1.4 MBq, iv at 30 mins to drug uptake in overnight fasted Sprague-Dawley rat heart at 0.7 to 1.4 MBq, iv preincubated with POCA for 2 hrs before compound administration measured at 30 mins post treatment; format: ADME, organism-based; conditions: in vivo, 0.5 h
Method in brief: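 Ratio of heart uptake (% dose kg/g) 30 min after tail-vein tracer in fasted control rats to that in rats given POCA 30 mg/kg i.p. 2 h before tracer. Tissue radioactivity was decay-corrected and weight-normalized.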

Heart [13] = experiment: Metabolic stability in overnight fasted Sprague-Dawley rat heart at 9 to 11 MBq, iv measured at 55 to 115 mins by microPET analysis; format: ADME, organism-based; conditions: in vivo

Drug uptake (Muscle tissue [1]) [%]	Drug uptake (Liver [2]) [%IDKg/g]	Drug uptake (Liver [3]) [%]	Drug uptake (Brain [4]) [%IDKg/g]	Drug uptake (Muscle tissue [5]) [%]	Drug uptake (Liver [6]) [%]	Ratio (Muscle tissue [7])	Drug uptake (Brain [8]) [%IDKg/g]	Drug uptake (Muscle tissue [9]) [%IDKg/g]	Drug uptake (Bone) [%IDKg/g]	Drug uptake (Kidney) [%IDKg/g]	Drug uptake (Muscle tissue [10]) [%]	Drug uptake (Lung) [%IDKg/g]	Drug uptake (Brain [11]) [%IDKg/g]	Ratio (Heart [12])	Stability (Heart [13])	SMILES
42.06	0.7548	27.76	0.0519	7.7	54.58	2.2	0.022	0.039	0.1037	0.3441	43.43	0.0702	0.033			O=C(O)CCCCSCCCCCCCCCCCC[18F]
39.51	0.3759	22.07	0.031	25.8	36.13		0.0143	0.0303	0.2289	0.235	47.15	0.0339	0.02	1.7		O=C(O)CCSCCCCCCCCCCCCCC[18F]
49.81	0.47	38.47	0.0578	25.13	63.27	2.7	0.0154	0.031	0.179	0.2477	42.23	0.0183	0.067			O=C(O)CCSCCCCCCCCCCCC[18F]
67.95	0.8488	23.82	0.0206	24.06	59.56		0.0215	0.0201	0.1475	0.1932	43.19	0.0228	0.0206		Stable	O=C(O)CCSCCCC/C=C\CCCCCCCC[18F]
